This note sets out measurements from ChEMBL document CHEMBL1949520, “Synthesis of terphenyl benzimidazoles as tubulin polymerization inhibitors” (2012).

The structures appear in SMILES notation. Active and inactive are the calls of the source. No cut-off for these calls is given here.

Experiment [1] in a line: Growth inhibition of human DWD cells by SRB assay. Type of experiment: functional. In general terms: The SRB assay estimates cell density from bound dye.
Another experiment concerns PC-3. The experiment is described as follows: Growth inhibition of human PC3 cells by SRB assay. Type of experiment: functional.
The subject of a further experiment is ZR-75-1. In words: Growth inhibition of human ZR-75-1 cells by SRB assay. Type of experiment: functional.
The test system of experiment [2] is A549. In words: Inhibition of alpha-tubulin in human A549 cells assessed as ratio of free to polymerized tubulin at 5 uM after 24 hrs by densitometric analysis relative to control. It counts as cell-based. In outline:
(§1)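 A549 cells exposed 24 h (5 μM test agents; 1 μM nocodazole or taxol). Spun 15000g, 30 min, 22 °C to give soluble and polymerized fractions. α-Tubulin Western blot; band densitometry as soluble/polymerized ratio.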

For experiment [3], the system named is A549. In words: Growth inhibition of human A549 cells by SRB assay. It counts as functional.
Experiment [4] can be described thus: Growth inhibition of human Gurav cells by SRB assay. Type of experiment: functional.
The subject of experiment [5] is A549. The experiment is described as follows: Cell cycle arrest in human A549 cells assessed as accumulation at G2/M phase at 5 uM after 48 hrs by propidium iodide staining-based flow cytometric analysis. Type of experiment: functional. In outline:
(§2)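 A549 cells treated 48 h (5 μM test agents; 1 μM standard), trypsin-EDTA harvest, PBS wash, fixed in ice-cold 70% ethanol at 4 °C for 30 min, then stained 30 min at room temperature in the dark with propidium iodide/trisodium citrate/Triton X-100 solution. DNA content by flow cytometry; G2/M fraction compared with untreated control.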
(Flow cytometry measures light scatter and fluorescence of single cells or particles in a stream.)

The next experiment deals with COLO 205. The experiment is described as follows: Growth inhibition of human COLO205 cells by SRB assay. It counts as functional.
The species entered for a further experiment is Bos taurus. The experiment is described as follows: Inhibition of bovine tubulin polymerization after 1 hr at 1 min interval by fluorescence assay. In outline: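 Bovine brain tubulin, 2 mg/mL, in PEM buffer (80 mM PIPES, 0.5 mM EGTA, 2 mM MgCl2, pH 6.9) with fluorescent reporter, compounds at 3 μM, 37 °C. Reaction started by adding 1 mM GTP. Polymerization followed as fluorescence gain (ex 360/em 420 nm), read every 1 min for 1 h. Nocodazole as positive control.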

In the next experiment the test system is HOP-62. The experiment is described as follows: Growth inhibition of human HOP62 cells by SRB assay. It counts as functional.
The next experiment deals with A2780. In words: Growth inhibition of human A2780 cells by SRB assay. Type of experiment: functional.
In a further experiment the test system is KB. In words: Growth inhibition of human KB cells by SRB assay. It counts as functional.
The next experiment has as its system SiHa. In words: Growth inhibition of human SiHa cells by SRB assay. Type of experiment: functional.
The subject of the next experiment is MCF7. In words: Growth inhibition of human MCF7 cells by SRB assay. It counts as functional.
In experiment [6] the test system is A549. In words: Inhibition of alpha-tubulin in human A549 cells assessed as ratio of free to polymerized tubulin at 1 uM after 24 hrs by densitometric analysis relative to control. Type of experiment: cell-based. The gist of the method:
as §1

Experiment [7] has as its system A549. The experiment is described as follows: Cell cycle arrest in human A549 cells assessed as accumulation at G2/M phase at 1 uM after 48 hrs by propidium iodide staining-based flow cytometric analysis relative to control. Type of experiment: functional. The gist of the method:
as §2

The GI50 is the concentration giving 50% growth inhibition. Read a low GI50 as greater sensitivity of the cells. The inhibition is the drop in the measured response relative to a control, in per cent. With `COc1cc(-c2ccc(-c3ccc(-c4nc5cc(C)ccc5[nH]4)cc3)cc2)cc(OC)c1OC`, the GI50 in experiment [1] is 170 nM; with PC-3 it was 180 nM; with ZR-75-1, 190 nM; in the experiment on A549 [3], below 100 nM; in experiment [4], 170 nM; in the experiment with COLO 205, 190 nM. Further, the GI50 in the experiment on HOP-62 came to 2370 nM; with A2780 it was 190 nM; in the experiment on KB, 2110 nM; with SiHa, 170 nM; with MCF7 it was 170 nM. Moreover, the fold change (FC) in the experiment on A549 [2] came to 1.3. The result in the experiment with A549 [5] was Active. Further, the inhibition in the experiment filed under Bos taurus worked out at 48.8%.

For the molecule `Oc1ccc(-c2ccc(-c3ccc(-c4nc5c(O)cccc5[nH]4)cc3)cc2)cc1`, the GI50 is 2700 nM in experiment [1]; 190 nM with PC-3; 2650 nM in the experiment with ZR-75-1; 170 nM in the experiment with A549 [3]; 190 nM in experiment [4]; 2600 nM in the experiment with COLO 205. For the same molecule, the GI50 with HOP-62 stood at 2410 nM; in the experiment with A2780, 2920 nM; with KB, 3190 nM; in the experiment with SiHa, 2410 nM; in the experiment on MCF7, 190 nM. For the same molecule, the fold change (FC) in the experiment with A549 [2] was 1.1. Also, the outcome with A549 [5] was Active. This molecule also showed an inhibition in the experiment filed under Bos taurus of 36.3%.

For `CC(=O)O[C@H]1C(=O)[C@@]2(C)[C@H]([C@H](OC(=O)c3ccccc3)[C@]3(O)C[C@H](OC(=O)[C@H](O)[C@@H](NC(=O)c4ccccc4)c4ccccc4)C(C)=C1C3(C)C)[C@]1(OC(C)=O)CO[C@@H]1C[C@@H]2O`, the fold change (FC) with A549 [6] was 0.5.

`COC(=O)Nc1nc2cc(C(=O)c3cccs3)ccc2[nH]1` came in with an inhibition in the experiment filed under Bos taurus of 58.9%. In the experiment on A549 [7], the outcome was Active. In the experiment with A549 [6], the fold change (FC) stood at 1.5.

In the case of `COc1cc(-c2ccc(-c3ccc(-c4nc5c(O)cccc5[nH]4)cc3)cc2)cc(OC)c1OC`, the GI50 is 190 nM in [1]; 170 nM in the experiment with PC-3; 190 nM with ZR-75-1; below 100 nM in the experiment with A549 [3]; 170 nM in experiment [4]; 190 nM in the experiment with COLO 205. Besides, the GI50 was 190 nM in the experiment with HOP-62; 170 nM with A2780; 2110 nM in the experiment on KB; 170 nM with SiHa; below 100 nM in the experiment with MCF7. Moreover, the fold change (FC) in the experiment on A549 [2] worked out at 1.4. Also, the outcome in the experiment on A549 [5] was Active. This molecule returned an inhibition in the experiment listed under Bos taurus of 98.3%.

`COc1ccc(-c2ccc(-c3ccc(-c4nc5cc(C)ccc5[nH]4)cc3)cc2)cc1`: the GI50 in [1] stood at 100000 nM; in the experiment on PC-3, 100000 nM; in the experiment on ZR-75-1, 41100 nM; in the experiment on A549 [3] it was 6330 nM; in experiment [4], 9270 nM; in the experiment with COLO 205 it was 100000 nM. Moreover, the GI50 with HOP-62 was found to be 36300 nM; in the experiment with A2780 it was 2110 nM; in the experiment on KB, 28300 nM; with SiHa, 21200 nM; in the experiment with MCF7, 3110 nM.
